Laboratory results taken from ChEMBL document CHEMBL1148603, “Inhibition of Trypanosoma cruzi hexokinase by bisphosphonates” (J Med Chem, 2006).
pIC50: −log10 of the molar value. Blank lines part the entries; values can stand above or below the compound they belong to.

Tests used:
Hexokinase = target: T1, Hexokinase (Trypanosoma cruzi, UniProt Q8ST54); experiment: Inhibitory activity against Trypanosoma cruzi hexokinase
T1 sequence (Q8ST54 whole entry): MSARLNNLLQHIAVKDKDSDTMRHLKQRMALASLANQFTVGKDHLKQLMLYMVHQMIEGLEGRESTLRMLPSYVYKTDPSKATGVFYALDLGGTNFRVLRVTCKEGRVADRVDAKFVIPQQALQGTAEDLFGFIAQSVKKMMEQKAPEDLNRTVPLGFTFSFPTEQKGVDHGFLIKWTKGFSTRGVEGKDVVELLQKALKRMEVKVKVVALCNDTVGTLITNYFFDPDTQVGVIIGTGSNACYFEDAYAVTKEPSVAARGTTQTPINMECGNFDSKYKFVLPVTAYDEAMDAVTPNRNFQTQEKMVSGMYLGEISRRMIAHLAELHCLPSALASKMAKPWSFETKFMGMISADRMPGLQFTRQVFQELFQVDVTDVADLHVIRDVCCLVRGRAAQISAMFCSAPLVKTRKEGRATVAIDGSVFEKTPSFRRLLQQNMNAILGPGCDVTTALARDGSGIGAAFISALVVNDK
In short: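 Native glycosomal T. cruzi hexokinase, purified by a previously described procedure. Activity was followed as NADPH formation at 340 nm, coupled to D-glucose-6-phosphate dehydrogenase. Inhibition was reported as IC50.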

Dictyostelium discoideum = experiment: Cytotoxicity to Dictyostelium discoideum; assay type: functional, organism-based
Trypanosoma cruzi = experiment: Growth inhibition of Trypanosoma cruzi intracellular amastigotes; assay type: functional, organism-based
KB = experiment: Cytotoxicity in human nasopharyngeal carcinoma KB cell line; assay type: functional; conditions: read-out: LD50 (the source's name)
In short: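 Human nasopharyngeal carcinoma KB cells were exposed to bisphosphonates up to a highest tested level of 300 µg mL-1. […] The therapeutic index was KB LD50 divided by TcHK IC50.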

TcHK = experiment: Therapeutic index TI=LD50(KB)/IC50(TcHK); conditions: human
[1] = KB cells (cytotoxicity) versus TcHK enzyme

- pIC50 (Hexokinase): ≤ 3.52
SMILES: O=P(O)(O)C(CN[C@@H](CO)c1ccccc1)P(=O)(O)O

SMILES: O=P(O)(O)C(Nc1cccc(-c2ccccc2)c1)P(=O)(O)O
- pIC50 (Hexokinase): 5.71
- pIC50 (Dictyostelium discoideum): 3.68
- pIC50 (Trypanosoma cruzi): 4.33
- CC50 (KB): 827 µM

SMILES: O=[N+]([O-])c1cccc(NC(P(=O)(O)O)P(=O)(O)O)c1 [(3-NITROPHENYLAMINO)METHYLENEDIPHOSPHONIC ACID]
- pIC50 (Hexokinase): 5.62
- pIC50 (Dictyostelium discoideum): 4.11
- selectivity ratio (TcHK; [1]): ≥ 266
- CC50 (KB): ≥ 635 µM

SMILES: CC1CCN(C(P(=O)(O)O)P(=O)(O)O)CC1
- pIC50 (Hexokinase): ≤ 3.52
- pIC50 (Dictyostelium discoideum): 5.70
- selectivity ratio (TcHK; [1]): ≤ 1.5
- CC50 (KB): 446 µM

SMILES: CCn1c2ccccc2c2cc(NC(P(=O)(O)O)P(=O)(O)O)ccc21
- pIC50 (Hexokinase): 6.09
- pIC50 (Dictyostelium discoideum): 2.69
- pIC50 (Trypanosoma cruzi): 5.66
- CC50 (KB): 698 µM

SMILES: Cc1cccc(Cc2ccc[n+](CC(O)(P(=O)(O)O)P(=O)(O)O)c2)c1
- pIC50 (Hexokinase): ≤ 3.52
- pIC50 (Dictyostelium discoideum): 3.05
- selectivity ratio (TcHK; [1]): ≤ 2.4
- CC50 (KB): 728 µM

- pIC50 (Hexokinase): 5.74
SMILES: O=P(O)(O)C(O)(Cn1cnc(-c2ccccc2)c1)P(=O)(O)O
- pIC50 (Dictyostelium discoideum): 3.91

- pIC50 (Hexokinase): ≤ 3.52
SMILES: O=P(O)(O)C(Cc1cccc(-c2ccccc2)c1)S(=O)(=O)O (centres undefined)

- pIC50 (Hexokinase): ≤ 3.52
SMILES: C[N+](C)=c1ccn(CC(O)(P(=O)(O)O)P(=O)(O)O)cc1
- pIC50 (Dictyostelium discoideum): 4.52

SMILES: O=P(O)(O)C(Nc1ncccc1OCc1ccccc1)P(=O)(O)O
- pIC50 (Hexokinase): ≤ 3.52
- pIC50 (Dictyostelium discoideum): 6.00
- CC50 (KB): ≥ 765 µM

SMILES: C[C@H](NC(P(=O)(O)O)P(=O)(O)O)c1cccc2ccccc12
- pIC50 (Hexokinase): ≤ 3.52
- pIC50 (Dictyostelium discoideum): 5.15

- pIC50 (Hexokinase): 5.64
SMILES: Cc1cc(-c2cccc(CC(O)(P(=O)(O)O)P(=O)(O)O)c2)c(F)cc1F

- pIC50 (Hexokinase): ≤ 3.52
SMILES: O=P(O)(O)C(O)(CC12CC3CC(CC(C3)C1)C2)P(=O)(O)O

SMILES: O=P(O)(O)C(NC1CC1)P(=O)(O)O [(CYCLOPROPYLAMINO)METHYLENEDIPHOSPHONIC ACID]
- pIC50 (Hexokinase): ≤ 3.52
- pIC50 (Dictyostelium discoideum): 4.52
- selectivity ratio (TcHK; [1]): ≤ 0.8
- CC50 (KB): 242 µM

SMILES: O=P(O)(O)C(CNc1cccc(-c2ccccc2)c1)P(=O)(O)O
- pIC50 (Hexokinase): 5.46
- pIC50 (Dictyostelium discoideum): 4.21
- selectivity ratio (TcHK; [1]): ≥ 162
- CC50 (KB): ≥ 560 µM

SMILES: O=P(O)(O)C(O)(c1cccc(-c2ccccc2)c1)P(=O)(O)O
- pIC50 (Hexokinase): 4.46
- pIC50 (Dictyostelium discoideum): 3.99
- selectivity ratio (TcHK): 23
- CC50 (KB): 797 µM

SMILES: O=P(O)(O)C(O)(Cc1ccncc1)P(=O)(O)O
- pIC50 (Hexokinase): 4.90
- CC50 (KB): 1040 µM

- pIC50 (Hexokinase): ≤ 3.52
SMILES: O=P(O)(O)C(O)(Cn1cnc2ccccc21)P(=O)(O)O
- pIC50 (Dictyostelium discoideum): 5.70

SMILES: CCCCCCCCCC(O)(P(=O)(O)O)P(=O)(O)O
- pIC50 (Dictyostelium discoideum): 5.00
- CC50 (KB): ≥ 892 µM

SMILES: CCCCCCCc1ccc(NC(P(=O)(O)O)P(=O)(O)O)cc1
- pIC50 (Hexokinase): 5.84
- pIC50 (Dictyostelium discoideum): 5.00
- CC50 (KB): 211 µM

SMILES: O=P(O)(O)C(O)(C[n+]1ccccc1)P(=O)(O)O
- pIC50 (Hexokinase): ≤ 3.52
- pIC50 (Dictyostelium discoideum): 5.52
- CC50 (KB): ≥ 1060 µM

SMILES: CCCCN(CC)C(P(=O)(O)O)P(=O)(O)O [(BUTYL(ETHYL)AMINO)METHYLENEDIPHOSPHONIC ACID]
- pIC50 (Hexokinase): ≤ 3.52
- pIC50 (Dictyostelium discoideum): 5.40
- CC50 (KB): ≥ 1060 µM

SMILES: CN(CCOc1ccccc1)CCC(O)(P(=O)(O)O)P(=O)(O)O
- pIC50 (Hexokinase): ≤ 3.52
- pIC50 (Dictyostelium discoideum): 5.70
- CC50 (KB): 311 µM

SMILES: O=P(O)(O)C(O)(Cc1cccnc1)P(=O)(O)O [RISEDRONIC ACID]
- pIC50 (Hexokinase): ≤ 3.52
- CC50 (KB): 822 µM

SMILES: Cc1cccnc1NC(P(=O)(O)O)P(=O)(O)O
- pIC50 (Hexokinase): 4.34
- pIC50 (Dictyostelium discoideum): 5.52
- CC50 (KB): 840 µM

- pIC50 (Hexokinase): ≤ 3.52
SMILES: CCOC(=O)C(Cc1cccc(-c2ccccc2)c1)P(=O)(O)O (centres undefined)

- pIC50 (Hexokinase): ≤ 3.52
SMILES: O=P(O)(O)C(Nc1cccc(-c2ccc(O)nc2)c1)P(=O)(O)O

SMILES: O=P(O)(O)C(Nc1cccc(Br)c1)P(=O)(O)O
- pIC50 (Hexokinase): 6.02
- pIC50 (Dictyostelium discoideum): 3.95
- selectivity ratio (TcHK): ≥ 812
- CC50 (KB): ≥ 771 µM

- pIC50 (Hexokinase): 5.44
SMILES: O=P(O)(O)C(Nc1ccc(F)c(-c2ccccc2)c1)P(=O)(O)O

SMILES: O=P(O)(O)C(Nc1cccc(CO)c1)P(=O)(O)O
- pIC50 (Hexokinase): 4.83
- pIC50 (Dictyostelium discoideum): 3.45
- selectivity ratio (TcHK): ≥ 67
- CC50 (KB): ≥ 980 µM

SMILES: COCc1cccc(NC(P(=O)(O)O)P(=O)(O)O)c1
- pIC50 (Hexokinase): 5.39
- pIC50 (Dictyostelium discoideum): 3.60
- selectivity ratio (TcHK): > 237
- CC50 (KB): ≥ 964 µM

SMILES: O=P(O)(O)C(O)(C[n+]1cccc(-c2ccccc2)c1)P(=O)(O)O
- pIC50 (Hexokinase): ≤ 3.52
- pIC50 (Dictyostelium discoideum): 5.52
- selectivity ratio (TcHK; [1]): ≤ 0.04
- CC50 (KB): 12 µM

- pIC50 (Hexokinase): ≤ 3.52
SMILES: CC(C)(C)c1cccc(NC(P(=O)(O)O)P(=O)(O)O)c1
- pIC50 (Dictyostelium discoideum): 4.12

- pIC50 (Hexokinase): ≤ 3.52
SMILES: O=P(O)(O)CNc1cccc(-c2ccccc2)c1

- pIC50 (Hexokinase): ≤ 3.52
SMILES: O=c1ccc(-c2cccc(CC(O)(P(=O)(O)O)P(=O)(O)O)c2)c[nH]1

SMILES: COc1ccc(NC(P(=O)(O)O)P(=O)(O)O)cn1
- pIC50 (Hexokinase): ≤ 3.52
- pIC50 (Dictyostelium discoideum): 4.28
- selectivity ratio (TcHK; [1]): ≤ 1
- CC50 (KB): 302 µM

SMILES: O=P(O)(O)C(Nc1cccc(-c2ccc(F)c(F)c2)c1)P(=O)(O)O
- pIC50 (Hexokinase): 5.56
- pIC50 (Dictyostelium discoideum): 4.11
- selectivity ratio (TcHK; [1]): ≥ 285
- CC50 (KB): ≥ 791 µM

SMILES: CCCNC(P(=O)(O)O)P(=O)(O)O [(PROPYLAMINO)METHYLENEDIPHOSPHONIC ACID]
- pIC50 (Hexokinase): ≤ 3.52
- pIC50 (Dictyostelium discoideum): 5.40
- selectivity ratio (TcHK; [1]): ≤ 1.5
- CC50 (KB): 457 µM

SMILES: O=P(O)(O)C(Nc1ccc(Cl)cc1Cl)P(=O)(O)O [2,4-DICHLOROPHENYLAMINOMETHYLENEBISPHOSPHONIC ACID]
- pIC50 (Hexokinase): ≤ 3.52
